Assay results as given in ChEMBL document CHEMBL5150073, “Photocaged DNA-Binding Photosensitizer Enables Photocontrol of Nuclear Entry for Dual-Targeted Photodynamic Therapy” (J Med Chem, 2022).
Calls of active or inactive are those of the source. The calls are words filed in the database; no cut-off is given here.

Experiments:
Calf thymus DNA [1] = experiment: Binding affinity to calf thymus DNA assessed as dissociation constant by fluorescence based analysis; type: nucleic-acid assay, Bos taurus
Outline: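 Fluorescence titration: compound at 20 μM in PBS pH 7.4, calf thymus DNA added in 10 μM steps until emission plateaued (~60 μM). Excitation 345 nm, emission 350–650 nm. KD obtained by fitting a one-site total saturation binding model (nonspecific binding proportional to ligand). Triplicate independent samples.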

Calf thymus DNA [2] = experiment: Binding affinity to calf thymus DNA assessed as red shift in absorbance spectra at 20 uM by fluorescence based analysis; type: nucleic-acid assay; conditions: Bos taurus
[3] = Drug localization in cytosol of human MCF7 cells assessed as increase in bright green fluorescence of wintergreen excitation at 2 uM incubated for 1 hr in dark by EGFP filter based analysis; type: ADME, subcellular
[4] = Aqueous stability of the compound in PBS at pH 7.4 assessed as hydrolysis of carbamate to release 3-bromo-2-(4-carbamimidoylphenyl)-1H-indole-6-carboxamidine at 0.8 uM incubated for 3 hrs by fluorescence based analysis; type: physicochemical; conditions: buffer, pH 7.4, 3 h
[5] = Stability of compound in human A549 cells assessed as esterase-mediated 3-bromo-2-(4-carbamimidoylphenyl)-1H-indole-6-carboxamidine release by measuring cyan fluorescence at 2 uM incubated for 1 hr followed by compound washout and further incubated for 1 hr on heated microscopic stage by DAPI filter based fluorescence analysis; type: ADME, cell-based; conditions: a549, 1 h
Outline: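 Cells incubated with compound (2 μM) for 1 h, washed once with PBS, then kept a further 1 h in the dark on a heated microscope stage. Nuclear cyan fluorescence imaged with the DAPI filter set at 0 h and 2 h time points.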

[6] = Induction of ROS production in PBS at pH 7.4 at 1 uM irradiated with 480 nm 2.3 J/cm^2 light for 15 mins with 2-photon irradiation by DCFH2-DA probe based analysis; type: functional
MCF7 [7] = experiment: Induction of ROS production in human MCF7 cells at 2 uM incubated for 1 hr in dark followed by irradiation with 480 nm 2.3 J/cm^2 light for 15 mins with 8 J/cm^2 UV irradiation for 5 mins by DCFH2-DA probe based analysis; type: functional, cell-based; conditions: time 80.0 min
Outline: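 MCF7 cells incubated with compound (2 μM) 1 h in the dark, washed, loaded with 10 μM DCFH2DA for 30 min, washed. DCF green fluorescence imaged after 480 nm illumination (15 min, 2.3 J cm⁻²), then after added 365 nm UV (5 min, 8.0 J cm⁻²). Mean fluorescence intensity quantified.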

DNA = experiment: Induction of DNA (unknown origin) damage in PBS at pH 7.4 assessed as double strand breaks by measuring elimination of intact DNA at 10 uM irradiated with 480 nm 2.3 J/cm^2 light for 15 mins with 8 J/cm^2 UV irradiation for 5 mins by ethidium bromide staining based agarose gel electrophoresis; type: nucleic-acid assay; conditions: time 20.0 min
Outline: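 Plasmid dsDNA (70 ng pCMV-PARP1-3xFlag-WT, 7146 bp) in PBS pH 7.4 with compound at 10 μM. Illumination: 480 nm for 15 min (2.3 J cm⁻²), then UV 365 nm lamp for 5 min (8.0 J cm⁻²). Samples denatured, run on 1% agarose gel with ethidium bromide. n = 2.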

MCF7 [8] = experiment: Photocytotoxicity against human MCF7 cells assessed as reduction in cell viability incubated for 1 hr followed by washout and irradiation with 480 nm 2.3 J/cm^2 light for 15 mins with 8 J/cm^2 UV irradiation for 5 mins and measured after 24 hrs by MTT assay; type: functional; conditions: MCF7, light or radiation study
Outline: (§1)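 Cells (MCF7, A549, HeLa) incubated 1 h with compound (BB probes 0–32 μM, Br-DAPI 0–64 μM) and washed once. Light arms: 480 nm (15 min, 2.3 J cm⁻²) with or without UV (5 min, 8.0 J cm⁻²), or UV only; dark controls unilluminated. Cells kept overnight in growth medium, then MTT read 24 h post-treatment. CC50 taken relative to untreated cells. n = 3.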

[9] = Selectivity index, ratio of CC50 for photocytotoxicity against human MCF7 cells irradiated with 480 nm 2.3 J/cm^2 light to CC50 for photocytotoxicity against human MCF7 cells irradiated with 480 nm 2.3 J/cm^2 light and 8 J/cm^2 UV irradiation; type: functional; outline: as §1
[10] = Selectivity index, ratio of CC50 for photocytotoxicity against human HeLa cells irradiated with 480 nm 2.3 J/cm^2 light to CC50 for photocytotoxicity against human HeLa cells irradiated with 480 nm 2.3 J/cm^2 light and 8 J/cm^2 UV irradiation; type: functional; outline: as §1
MCF7 [11] = experiment: Induction of ROS production in human MCF7 cells assessed as increase in green fluorescence signal at 3 uM irradiated with 480 nm 2.3 J/cm^2 light for 15 mins with 16 J 780 nm 2P laser light for 10 seconds by DCFH2-DA probe based analysis; type: functional, cell-based
Outline: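 MCF7 cells given compound at 3 μM and DCFH2DA (10 μM). Uncaged by 480 nm illumination (15 min, 2.3 J cm⁻²). DCF fluorescence imaged before and after 780 nm two-photon laser exposure (10 s, 16 J).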

MCF7 [12] = experiment: Photocytotoxicity against human MCF7 cells assessed as cell death by measuring increase in green fluorescence at 4 uM incubated for 1 hr followed by washout and irradiated with 480 nm 2.3 J/cm^2 light for 15 mins with 48 J 780 nm 2P laser light for 30 seconds by cell viability imaging kit based assay; type: functional
Outline: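 MCF7 cells given compound at 4 μM. Illuminated with 480 nm light (15 min, 2.3 J cm⁻²) plus 780 nm two-photon laser (30 s, 48 J). Stained 2 h later with a live/dead imaging kit: green dead-cell stain (EGFP filter), blue total-cell stain (DAPI filter). n = 3.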

[13] = Drug uptake in human MCF7 cells cultured as […] spheroids assessed as increase in green fluorescence in nuclear background at 10 uM incubated overnight under dark condition by DAPI filter based fluorescence analysis; type: ADME, cell-based; conditions: mcf7, 10 µM
MCF7 [14] = experiment: Photocytotoxicity against human MCF7 cells cultured as […] spheroids assessed as cell death by measuring increase in green fluorescence at 10 uM incubated for 1 hr followed by washout and irradiation with 480 nm 2.3 J/cm^2 light for 15 mins with 8 J/cm^2 UV irradiation for 5 mins and incubated overnight by cell viability imaging kit based assay; type: functional
Outline: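 MCF7 spheroids (~300 μm) grown in ultralow-attachment plates. Compound added to medium at 10 μM final for 1 h, then illuminated: 480 nm (15 min, 2.3 J cm⁻²), 480 nm plus UV (5 min, 8.0 J cm⁻²), or UV only. After overnight incubation, stained with a live/dead imaging kit; dead-cell green mean intensity and spheroid diameter assessed.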

[15] = Photorelease activity in PBS at pH 7.4 assessed as 3-bromo-2-(4-carbamimidoylphenyl)-1H-indole-6-carboxamidine release by measuring increase in fluorescence intensity at 50 uM in presence of CT-DNA incubated for 3 hrs under dark condition by RP-HPLC analysis; type: functional
Outline: (§2)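 Samples at 50 μM in PBS pH 7.4 were either kept 3 h at 37 °C in the dark or illuminated 20 min at 480 nm (450–495 nm filter, 3.1 J cm⁻²). Analysed by RP-HPLC on a C18 analytical column with absorbance at 345 nm; retention times recorded. n = 2 independent samples.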

[16] = Photorelease activity in PBS at pH 7.4 assessed as 3-bromo-2-(4-carbamimidoylphenyl)-1H-indole-6-carboxamidine release by measuring time at when peak observed at 50 uM in presence of CT-DNA illuminated with 3.1 J/cm^2 480 nm illumination for 20 mins by RP-HPLC analysis; type: functional; outline: as §2

## CC1=CC(C)=[N+]2C1=C(COC(=O)/N=C(\N)c1ccc3c(Br)c(-c4ccc(C(=N)N)cc4)[nH]c3c1)c1c(C)cc(C)n1[B-]2(C)C
Calf thymus DNA [1]
  Kd: 6 µM
Calf thymus DNA [2]
  Activity: Active
[3]
  Drug uptake: Active
[4]
  Stability: Stable
[5]
  Stability: Stable
[6]
  Activity: Active
MCF7 [7]
  Activity: Active
DNA
  Activity: Active
MCF7 [8]
  CC50: 0.47 µM
[9]
  Ratio: 8.5
[10]
  Ratio: 2.2
MCF7 [11]
  Activity: Active
MCF7 [12]
  Activity: Active
[13]
  Drug uptake: Active
MCF7 [14]
  Activity: Active
[15]
  Drug metabolism: Metabolite not detected
[16]
  TIME: 0.533 h
